Laboratory results from ChEMBL document CHEMBL1124849, “Synthesis, antitumor activity, and antiviral activity of 3-substituted 3-deazacytidines and 3-substituted 3-deazauridines” (J Med Chem, 1990).
≈ marks a conversion by molar mass, not a printed value.

Tests used:
[1] = (§1) The antiviral index is defined as MCC/MIC; type: functional
Enterovirus = experiment: The minimum inhibitory concentration (MIC) required to inhibit rhinovirus type 34 induced cytopathic effect (CPE) on WISH cells; type: functional
Summary of the method: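 WISH cells grown 18–24 h to monolayers. Serial 2-fold drug dilutions applied, then 320 CCID50 of rhinovirus type 34 added; sealed plates incubated 72 h at 33 °C. Cell, virus and toxicity controls included.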

[2] = The minimum cytotoxic concentration (MCC) reducing cell viability on WISH cells; type: cell-based; settings: human
Summary of the method: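 Uninfected WISH cell monolayers, grown 18–24 h, were given serial 2-fold drug dilutions (cells + medium + drug) and incubated at 33 °C for 72 h. Cells were examined microscopically.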

L1210 = experiment: In vitro inhibition of L1210 leukemia cell growth; type: functional; settings: Mus musculus, read-out: ID50 (the source's name)
Mus musculus [3] = experiment: Compound (600 mg/kg) was tested against intraperitoneally implanted P388 leukemia in mice; type: functional
Summary of the method: (§2)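 CD2F1 mice, groups of six, inoculated ip with 10⁶ P388 leukemia cells; ip treatment started 24 h after inoculation, once daily for 5 days. Read-out is %T/C = (mean survival time of treated mice in days / mean survival time of controls) × 100, with ≥120 taken as moderate activity.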

Mus musculus [4] = experiment: Compound (200 mg/kg) was tested against intraperitoneally implanted P388 leukemia in mice; type: functional; summary of the method: as §2
Mus musculus [5] = experiment: Compound (50 mg/kg) was tested against intraperitoneally implanted P388 leukemia in mice; type: functional; summary of the method: as §2
Mus musculus [6] = experiment: Compound (400 mg/kg) was tested against intraperitoneally implanted P388 leukemia in mice; type: functional; summary of the method: as §2
Mus musculus [7] = species on record: Mus musculus; experiment: Mean weight change (day 5 wt minus day 1 wt) of the treated mice to the mean weight change of the control mice in grams; type: functional
Summary of the method: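 CD2F1 mice given 10⁶ P388 cells ip, then ip treatment once daily for 5 days starting at 24 h. Toxicity is the mean weight change (day 5 minus day 1) of treated mice minus that of control mice, in grams.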

Mus musculus [8] = experiment: Compound (100 mg/kg) was tested against intraperitoneally implanted P388 leukemia in mice; type: functional; summary of the method: as §2
[9] = as §1; type: ADME; settings: read-out: Antiviral index
Summary of the method: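 Rhinovirus type 34 on WISH cell monolayers grown 18–24 h. Serial 2-fold drug dilutions were added with 320 CCID50 of virus and incubated at 33 °C for 72 h. CPE was scored microscopically on a 0–4 scale. […] AI = MCC/MIC.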

Q: For `Nc1ccn([C@@H]2O[C@H](CO)[C@@H](O)[C@H]2O)c(=O)c1`, which Antiviral index [1] is on record?
A: Its Antiviral index is 125.

Q: What about the MIC (Enterovirus) of the same compound?
A: Its MIC is 3.2 µg/mL (≈ 13.2 µM).

Q: What about the MCC [2] of the same compound?
A: Its MCC is 400 µg/mL.

Q: And the IC50 (L1210)?
A: Its IC50 is 28.6 µM.

Q: With `O=c1cc(O)ccn1[C@@H]1O[C@H](CO)[C@@H](O)[C@H]1O` as the compound, how does the MCC [2] read?
A: Its MCC is 400 µg/mL.

Q: With `Nc1ccn(C2O[C@H](CO)[C@@H](O)[C@H]2O)c(=O)c1[N+](=O)[O-]` (some centres not stated) as the compound, how does the MCC [2] read?
A: The MCC was greater than 1000 µg/mL.

Q: With `O=c1c([N+](=O)[O-])c(O)ccn1C1O[C@H](CO)[C@@H](O)[C@H]1O` (some centres not stated) as the compound, how does the MCC [2] read?
A: Its MCC is 400 µg/mL.

Q: Which MCC [2] does the source give for `O=c1c(Cl)c(O)ccn1C1O[C@H](CO)[C@@H](O)[C@H]1O` (some centres not stated) here?
A: The MCC was greater than 1000 µg/mL.

Q: Which MCC [2] does the source give for `O=c1c(Br)c(O)ccn1C1O[C@H](CO)[C@@H](O)[C@H]1O` (some centres not stated) here?
A: The MCC was greater than 1000 µg/mL.

Q: Which Antiviral index [1] does the source give for `Nc1ccn(C2O[C@H](CO)[C@@H](O)[C@H]2O)c(=O)c1Br` (some centres not stated) here?
A: The Antiviral index was 4.6.

Q: What about the MIC (Enterovirus) of the same compound?
A: Its MIC is 173 µg/mL (≈ 540 µM).

Q: And the MCC [2]?
A: The MCC was 800 µg/mL.

Q: And the IC50 (L1210)?
A: Its IC50 is greater than 31.1 µM.

Q: For `Nc1c(F)cn(C2O[C@H](CO)[C@@H](O)[C@H]2O)c(=O)c1F` (some centres not stated), which Antiviral index [1] is on record?
A: Its Antiviral index is 14.1.

Q: What about the MIC (Enterovirus) of the same compound?
A: Its MIC is 28.3 µg/mL (≈ 102 µM).

Q: And the MCC [2]?
A: The MCC was 400 µg/mL.

Q: What about the IC50 (L1210) of the same compound?
A: The IC50 was greater than 35.9 µM.

Q: With `Nc1cc(=O)n(C2O[C@H](CO)[C@@H](O)[C@H]2O)cc1F` (some centres not stated) as the compound, how does the MCC [2] read?
A: Its MCC is 800 µg/mL.

Q: For `Nc1ccn(C2O[C@H](CO)[C@@H](O)[C@H]2O)c(=O)c1F` (some centres not stated), which T/C (Mus musculus [3]) is on record?
A: Its T/C is 185.

Q: And the T/C (Mus musculus [4])?
A: The T/C was 158.

Q: What about the MIC (Enterovirus) of the same compound?
A: Its MIC is 1.3 µg/mL (≈ 5 µM).

Q: What about the MCC [2] of the same compound?
A: The MCC was 400 µg/mL.

Q: What about the T/C (Mus musculus [5]) of the same compound?
A: Its T/C is 133.

Q: What about the IC50 (L1210) of the same compound?
A: The IC50 was 11.8 µM.

Q: And the T/C (Mus musculus [6])?
A: Its T/C is 177.

Q: What about the Weight change (Mus musculus [7]) of the same compound?
A: The Weight change was -3.4 (not active) [middle of 5 runs].

Q: What about the T/C (Mus musculus [8]) of the same compound?
A: The T/C was 149.

Q: And the selectivity ratio [9]?
A: Its selectivity ratio is 308.

Q: Which Antiviral index [1] does the source give for `Nc1ccn(C2O[C@H](CO)[C@@H](O)[C@H]2O)c(=O)c1Cl` (some centres not stated) here?
A: Its Antiviral index is 7.5.

Q: And the MIC (Enterovirus)?
A: The MIC was 53.7 µg/mL (≈ 194 µM).

Q: And the MCC [2]?
A: The MCC was 400 µg/mL.

Q: And the IC50 (L1210)?
A: Its IC50 is greater than 36.1 µM.
